Measurements as given in ChEMBL document CHEMBL1147444, “Antagonists of human CCR5 receptor containing 4-(pyrazolyl)piperidine side chains. Part 1: Discovery and SAR study of 4-pyrazolylpiperidine side chains” (Bioorg Med Chem Lett, 2004).

Assays:
[1] = molecular target: T1, C-C chemokine receptor type 5 (Homo sapiens, UniProt P51681); assay: Inhibition of human C-C chemokine receptor 5 by displacement of [125I]-labeled MIP-1alpha from CHO cell membranes
Target sequence in this assay (P51681 whole entry): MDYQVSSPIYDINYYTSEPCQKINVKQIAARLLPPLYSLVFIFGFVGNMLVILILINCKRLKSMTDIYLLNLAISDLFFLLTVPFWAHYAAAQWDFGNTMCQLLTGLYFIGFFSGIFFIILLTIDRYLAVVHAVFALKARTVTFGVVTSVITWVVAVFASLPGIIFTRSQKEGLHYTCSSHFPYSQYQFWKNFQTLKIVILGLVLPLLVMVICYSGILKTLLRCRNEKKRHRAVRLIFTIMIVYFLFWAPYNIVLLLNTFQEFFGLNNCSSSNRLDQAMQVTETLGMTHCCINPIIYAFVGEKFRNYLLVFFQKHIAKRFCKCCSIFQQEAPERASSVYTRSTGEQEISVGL

[2] = system: Human immunodeficiency virus 1; assay: (§1) In vitro antiviral activity against HIV-1 infected HeLa cells; assay type: functional; conditions: Human immunodeficiency virus 1, HeLa
How it was run: (§2)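 Cell-culture HIV-1 infectivity assay in HeLa cells. Read-out is the IC90, with the IC50 given for some entries.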

[3] = molecular target: T1, C-C chemokine receptor type 5; assay: Inhibitory activity against human CC chemokine receptor 5
How it was run: (§3)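 Displacement of [125I]-labeled MIP-1α from human CCR5 on CHO cell membranes, described as a GP120-membrane-based assay. IC50 values are averages of triplicate measurements, with a standard compound run to check variability between assays. Single-point lines are percent inhibition at 2 μM.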
Target sequence in this assay (P51681 whole entry): as above

[4] = system: HeLa; assay: as §1; assay type: functional, cell-based; conditions: Homo sapiens
How it was run: as §2

[5] = system: Rattus norvegicus; assay: Area under curve in rat after p.o. administration; assay type: ADME, organism-based; conditions: in vivo, po
[6] = Oral bioavailability in rat; assay type: ADME, organism-based; conditions: in vivo
[7] = Plasma clearance in rat; assay type: ADME, organism-based; conditions: read-out: Clp
[8] = molecular target: T1, C-C chemokine receptor type 5; assay: Inhibitory activity against human Chemokine receptor 5 at 2 uM concentration
How it was run: as §3
Target sequence in this assay (P51681 whole entry, looked up): as the sequence (P51681 whole entry) above

[9] = Hafl life rat; assay type: ADME, organism-based; conditions: in vivo
[10] = system: HeLa; assay: In vitro antiviral activity against HIV-1 infected HeLa cells when co-administered with compound 8f; assay type: functional; conditions: Homo sapiens
How it was run: as §2

[11] = molecular target: T1, C-C chemokine receptor type 5; assay: Inhibitory activity against human Chemokine receptor 5 when co-administered with compound 8f
How it was run: as §3
Target sequence in this assay (P51681 whole entry): as above

[12] = system: Human immunodeficiency virus 1; assay: Concentration required for anti viral activity against BAL-1 strain of HIV-1 was determined using peripheral blood mononuclear cells; assay type: functional
How it was run: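 Seven-day in vitro infectivity assay in peripheral blood mononuclear cells infected with the HIV-1 BAL-1 strain. Read-out is the IC95.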

[13] = system: HeLa; assay: In vitro antiviral activity against HIV-1 infected HeLa cells from GP120-membrane-based assay; assay type: functional; conditions: Homo sapiens
How it was run: as §2

Compound	IC50 [1] [nM]	IC90 [2] [nM]	IC50 [3] [nM]	other results
O=C(O)[C@@H](C1CCCCC1)N1C[C@H](CN2CCC(c3cc(-c4cccc5ccccc45)[nH]n3)CC2)[C@@H](c2ccccc2)C1	7.5	> 300	–	–
CCCCn1nc(Cc2ccccc2)cc1C1CCN(C[C@H]2CN([C@@H](C(=O)O)C3CCCCC3)C[C@@H]2c2ccccc2)CC1	–	11	3	–
CCCn1ncc(CCc2ccccc2)c1C1CCN(C[C@H]2CN([C@@H](C(=O)O)C3CCCCC3)C[C@@H]2c2ccccc2)CC1	0.6	11	–	–
CCn1nc(C2CCN(C[C@H]3CN([C@@H](C(=O)O)C4CCCCC4)C[C@@H]3c3ccccc3)CC2)cc1Cc1ccccc1	–	> 300	76	–
CCn1ncc(C2(c3ccccc3)CC2)c1C1CCN(C[C@H]2CN([C@@H](C(=O)O)C3CCCCC3)C[C@@H]2c2ccccc2)CC1	–	–	11	–
CCOC(=O)Cn1nc(Cc2ccccc2)cc1C1CCN(C[C@H]2CN([C@@H](C(=O)O)C3CCCCC3)C[C@@H]2c2ccccc2)CC1	–	11	9	–
CCCn1cc(CCc2ccccc2)c(C2CCN(C[C@H]3CN([C@@H](C(=O)O)C4CCCCC4)C[C@@H]3c3ccccc3)CC2)n1	9	–	–	–
N#Cc1ccc(-c2cc(C3CCN(C[C@H]4CN([C@@H](C(=O)O)C5CCCCC5)C[C@@H]4c4ccccc4)CC3)n[nH]2)cc1	7.5	> 300	–	IC50 [4]: 100 nM
O=C(O)[C@@H](C1CCCCC1)N1C[C@H](CN2CCC(c3cc(Cc4ccccc4)n[nH]3)CC2)[C@@H](c2ccccc2)C1	–	0.4	2.2	–
CCCn1nc(Cc2ccccc2)cc1C1CCN(C[C@H]2CN([C@@H](C(=O)O)C3CCCCC3)C[C@@H]2c2ccccc2)CC1	–	1.2	4.6	–
CCn1ncc(CCc2ccccc2)c1C1CCN(C[C@H]2CN([C@@H](C(=O)O)C3CCCCC3)C[C@@H]2c2ccccc2)CC1	–	0.4	0.6	AUC N [5]: 0.01 uM hr dose-1; bioavailability [6]: 2.6%; clearance [7]: 79 mL/min/kg
Cc1cc(-c2ccccc2)n(C2CCN(C[C@H]3CN([C@@H](C(=O)O)C4CCCCC4)C[C@@H]3c3ccccc3)CC2)n1	–	–	–	inhibition [8]: 65%
CCn1nc(CCc2ccccc2)cc1C1CCN(C[C@H]2CN([C@@H](C(=O)O)C3CCCCC3)C[C@@H]2c2cccc(F)c2)CC1	2.2	11	–	AUC N [5]: 0.01 uM hr dose-1; bioavailability [6]: 3.2%; clearance [7]: 72 mL/min/kg; half-life [9]: 27 min
CCc1cc(Cc2ccccc2)n(C2CCN(C[C@H]3CN([C@@H](C(=O)O)C4CCCCC4)C[C@@H]3c3ccccc3)CC2)n1	–	–	–	IC90 [10]: > 300 nM; IC50 [11]: 78 nM
O=C(O)Cn1nc(Cc2ccccc2)cc1C1CCN(C[C@H]2CN([C@@H](C(=O)O)C3CCCCC3)C[C@@H]2c2ccccc2)CC1	–	–	33	–
CCn1ncc(C(C)(C)c2ccccc2)c1C1CCN(C[C@H]2CN([C@@H](C(=O)O)C3CCCCC3)C[C@@H]2c2ccccc2)CC1	–	300	6.9	–
Cc1cc(-c2ccccc2)nn1C1CCN(C[C@H]2CN([C@@H](C(=O)O)C3CCCCC3)C[C@@H]2c2ccccc2)CC1	–	–	–	inhibition [8]: 79%
CCn1nc(-c2ccccc2)cc1C1CCN(C[C@H]2CN([C@@H](C(=O)O)C3CCCCC3)C[C@@H]2c2ccccc2)CC1	–	> 300	22	AUC N [5]: 1.7 uM hr dose-1; bioavailability [6]: 21%; clearance [7]: 3.8 mL/min/kg; IC50 [4]: 100 nM; half-life [9]: 90 min
O=C(O)[C@@H](C1CCCCC1)N1C[C@H](CN2CCC(c3[nH]ncc3Cc3ccccc3)CC2)[C@@H](c2ccccc2)C1	–	100	4.8	–
CC(C)(c1ccccc1)c1cn[nH]c1C1CCN(C[C@H]2CN([C@@H](C(=O)O)C3CCCCC3)C[C@@H]2c2ccccc2)CC1	–	–	11.5	–
O=C(c1ccccc1)c1c[nH]nc1C1CCN(C[C@H]2CN([C@@H](C(=O)O)C3CCCCC3)C[C@@H]2c2ccccc2)CC1	–	–	41	–
CCn1ncc(C(=O)c2ccccc2)c1C1CCN(C[C@H]2CN([C@@H](C(=O)O)C3CCCCC3)C[C@@H]2c2ccccc2)CC1	–	–	23	–

Compound	IC50 [1] [nM]	IC90 [2] [nM]	IC50 [3] [nM]	other results
Cn1cc(CCc2ccccc2)c(C2CCN(C[C@H]3CN([C@@H](C(=O)O)C4CCCCC4)C[C@@H]3c3ccccc3)CC2)n1	23	–	–	–
CCN(C(=O)OCc1ccccc1)C1CCN(CC[C@H](CN(C)S(=O)(=O)c2ccccc2)c2cccc(Cl)c2)CC1	2.4	–	–	IC95 [12]: 13 nM
O=C(O)[C@@H](C1CCCCC1)N1C[C@H](CN2CCC(CCCc3ccccc3)CC2)[C@@H](c2ccccc2)C1	0.2	–	–	IC95 [12]: 93 nM
CCn1cc(Cc2ccccc2)c(C2CCN(C[C@H]3CN([C@@H](C(=O)O)C4CCCCC4)C[C@@H]3c3ccccc3)CC2)n1	–	> 300	20	–
O=C(O)[C@@H](C1CCCCC1)N1C[C@H](CN2CCC(c3n[nH]cc3CCc3ccccc3)CC2)[C@@H](c2ccccc2)C1	–	33	1.2	–
COc1ccc(-c2cc(C3CCN(C[C@H]4CN([C@@H](C(=O)O)C5CCCCC5)C[C@@H]4c4cccc(F)c4)CC3)[nH]n2)cc1	12	> 300	–	–
CCn1nc(-c2cccc3ccccc23)cc1C1CCN(C[C@H]2CN([C@@H](C(=O)O)C3CCCCC3)C[C@@H]2c2cccc(F)c2)CC1	16	–	–	–
CCn1nc(-c2ccc(C#N)cc2)cc1C1CCN(C[C@H]2CN([C@@H](C(=O)O)C3CCCCC3)C[C@@H]2c2ccccc2)CC1	–	> 300	16	IC50 [4]: 33 nM
O=C(O)[C@@H](C1CCCCC1)N1C[C@H](CN2CCC(c3oncc3Cc3ccccc3)CC2)[C@@H](c2ccccc2)C1	–	0.4	0.8	AUC N [5]: 0.03 uM hr dose-1; bioavailability [6]: 5.9%; clearance [7]: 67 mL/min/kg
O=C(O)[C@@H](C1CCCCC1)N1C[C@H](CN2CCC(c3cc(-c4ccc(Cl)cc4)n[nH]3)CC2)[C@@H](c2cccc(F)c2)C1	4	> 300	–	–
CCc1cc(CCc2ccccc2)n(C2CCN(C[C@H]3CN([C@@H](C(=O)O)C4CCCCC4)C[C@@H]3c3ccccc3)CC2)n1	–	–	–	inhibition [8]: 82%
O=C(O)[C@@H](C1CCCCC1)N1C[C@H](CN2CCC(c3cc(Cc4ccccc4)nn3CC(F)(F)F)CC2)[C@@H](c2ccccc2)C1	–	33	4.8	–
O=C(O)[C@@H](C1CCCCC1)N1C[C@H](CN2CCC(c3n[nH]cc3C(F)(F)c3ccccc3)CC2)[C@@H](c2ccccc2)C1	–	300	2.1	–
O=C(O)[C@@H](C1CCCCC1)N1C[C@H](CN2CCC(c3cc(-c4ccc(Cl)cc4Cl)[nH]n3)CC2)[C@@H](c2cccc(F)c2)C1	9	> 300	–	–
Cn1ncc(CCc2ccccc2)c1C1CCN(C[C@H]2CN([C@@H](C(=O)O)C3CCCCC3)C[C@@H]2c2ccccc2)CC1	1	3.7	–	–
CCn1ncc(Cc2ccccc2)c1C1CCN(C[C@H]2CN([C@@H](C(=O)O)C3CCCCC3)C[C@@H]2c2ccccc2)CC1	–	3.7	3	IC90 [13]: 10 nM
O=C(O)[C@@H](C1CCCCC1)N1C[C@H](CN2CCC(c3nocc3Cc3ccccc3)CC2)[C@@H](c2ccccc2)C1	–	3.7	1.2	–
O=C(O)[C@@H](C1CCCCC1)N1C[C@H](CN2CCC(c3n[nH]cc3C3(c4ccccc4)CC3)CC2)[C@@H](c2ccccc2)C1	–	> 300	4.4	–
CCn1cc(CCc2ccccc2)c(C2CCN(C[C@H]3CN([C@@H](C(=O)O)C4CCCCC4)C[C@@H]3c3ccccc3)CC2)n1	–	300	2.3	–
CCn1nc(-c2ccc(CN)cc2)cc1C1CCN(C[C@H]2CN([C@@H](C(=O)O)C3CCCCC3)C[C@@H]2c2ccccc2)CC1	–	–	112	–
Cn1nc(Cc2ccccc2)cc1C1CCN(C[C@H]2CN([C@@H](C(=O)O)C3CCCCC3)C[C@@H]2c2ccccc2)CC1	–	3.7	4.2	–
